Experimental findings from ChEMBL document CHEMBL5500386, “Design, synthesis and bioactivity evaluation of 4-hydroxycoumarin derivatives as potential anti-inflammatory agents against acute lung injury and colitis” (Eur J Med Chem, 2024) are described below.

In one data set the test system is THP-1. Description: Antiinflammatory activity in LPS-induced human THP-1 cells assessed as reduction in IL-6 mRNA transcription pretreated for 2 hrs followed by LPS stimulation and measured after 6 hrs by RT-qPCR analysis. It counts as functional, cell-based. To be noted: dose 2.5-10 µM. An outline of the steps: (§1)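 J774A.1 or THP-1 cells pretreated with compound for 2 h, then LPS 0.5 μg/mL for 6 h, in triplicate. Total RNA extracted and reverse-transcribed. IL-6 quantified by RT-qPCR over 40 cycles and normalised to β-actin.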
Background: Quantitative PCR measures a nucleic acid by following its amplification.

Data set [1] deals with Mus musculus. Description: Protection against LPS-induced C57BL/6 mouse model of acute lung injury assessed as reduction in destruction of the alveolar cell structure at 20 mg/kg, po administered 3 times for every 12 hrs followed by LPS stimulation at 5 mg/kg and measured after 6 hrs by immunohistochemical staining based analysis. The note with it: time 30.0 hrs. The class given is functional, organism-based. An outline of the steps:
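LPS-induced ALI in C57BL/6 mice: 20 mg/kg orally three times at 12 h intervals, then intratracheal LPS 5 mg/kg, lungs taken at 6 h. F4/80 IHC: xylene deparaffinisation, citrate pH 6 retrieval for 25 min, primary antibody at 4 °C for 12 h, secondary 1:2000, DAB and hematoxylin. Viewed at ×20.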

The subject of data set [2] is Mus musculus. Put plainly: Antiinflammatory activity in DSS-induced male C57BL/6 mouse model of inflammatory bowel disease assessed as decrease in disease index at 20 mg/kg, IG administered with compound and DSS for 7 days followed by DSS replacement with distilled water for 3 days. The class given is functional, organism-based. To be noted: time 10.0 day.
Data set [3] deals with J774.A1. Description: Antiinflammatory activity in LPS-induced mouse J774.A1 cells assessed as reduction in IL-6 mRNA transcription pretreated for 2 hrs followed by LPS stimulation and measured after 6 hrs by RT-qPCR analysis. It counts as functional, cell-based. The note with it: dose 2.5-10 µM. An outline of the steps: as §1
The nature of data set [4]: Half life in male Sprague-Dawley rat at 10 mg/kg, po measured upto 24 hrs by triple quadrupole mass spectrometric analysis. The class given is ADME, organism-based. To be noted: in vivo. The method in brief:
(§2)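 Male SD rats (8 weeks, 200 g ± 20 g), n = 3 per route. Oral: 10 mg/kg by gavage in 0.05 % DMSO/normal saline, tail-vein blood at 13 times from 10 min to 24 h. IV: 1 mg/kg tail vein in 5 % DMSO/30 % PEG400/65 % saline, 14 samples from 5 min to 24 h. Heparinised plasma precipitated with acetonitrile containing internal standard. Non-compartmental analysis on mean concentrations.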

A short description of data set [5]: Acute toxicity in male ICR mouse assessed as histopathological changes in spleen at 500 to 1000 mg/kg, po administered daily for 10 days by H and E staining based analysis. The class given is organism-based. To be noted: in vivo, 240 h, dose 500-1000 mg/kg, time 10 day. An outline of the steps:
(§3)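 Male ICR mice (8 weeks, 30 g ± 2 g), acclimatised 1 week, randomised into 1000 mg/kg, 500 mg/kg and untreated control groups (n = 24 total). Dosed by daily gavage, compound dissolved in 0.5 % DMSO then added to normal saline. Body weight and behaviour recorded daily. Euthanised after 10 days; heart, liver, spleen, lung and kidney examined by H&E staining.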

A short description of data set [6]: Acute toxicity in male ICR mouse assessed as histopathological changes in kidney at 500 to 1000 mg/kg, po administered daily for 10 days by H and E staining based analysis. It counts as organism-based. To be noted: in vivo, 240 h, dose 500-1000 mg/kg, time 10 day. An outline of the steps: as §3
The test system of data set [7] is J774.A1. Put plainly: Antiinflammatory activity in LPS-induced mouse J774.a1 cells assessed as inhibition of IL-6 production by measuring fold change at 10 uM pretreated for 2 hrs followed by LPS stimulation and measured after 30 mins by ELISA relative to 4-hydroxycoumarin. It counts as functional. To be noted: time 2.5 hrs.
Data set [8] in a line: Acute toxicity in male ICR mouse assessed as fatality at 500 to 1000 mg/kg, po administered daily for 10 days and measured daily. It counts as organism-based. To be noted: in vivo, 240 h, dose 500-1000 mg/kg, time 10 day. An outline of the steps:
as §3

Data set [9] is described as follows: AUC (0 to infinity) in male Sprague-Dawley rat at 1 mg/kg, iv measured upto 24 hrs by triple quadrupole mass spectrometric analysis. The class given is ADME, organism-based. The note with it: in vivo. The method in brief:
as §2

Data set [10] can be described thus: Acute toxicity in male ICR mouse assessed as reduction in body weight at 500 to 1000 mg/kg, po administered daily and measured on day 1. The class given is organism-based. The note with it: in vivo, 24 h, dose 500-1000 mg/kg, time 1 day. An outline of the steps:
as §3

A short description of data set [11]: Half life in male Sprague-Dawley rat at 1 mg/kg, iv measured upto 24 hrs by triple quadrupole mass spectrometric analysis. The class given is ADME, organism-based. The note with it: in vivo. The method in brief: as §2
Data set [12] is described as follows: Acute toxicity in male ICR mouse assessed as adverse effects at 500 to 1000 mg/kg, po administered daily for 10 days and measured daily. It counts as organism-based. To be noted: in vivo, 240 h, dose 500-1000 mg/kg, time 10 day. An outline of the steps:
as §3

Data set [13] in a line: Cmax in male Sprague-Dawley rat at 10 mg/kg, po measured upto 24 hrs by triple quadrupole mass spectrometric analysis. To be noted: in vivo. The class given is ADME, organism-based.
Data set [14] in a line: Acute toxicity in male ICR mouse assessed as histopathological changes in liver at 500 to 1000 mg/kg, po administered daily for 10 days by H and E staining based analysis. To be noted: in vivo, 240 h, dose 500-1000 mg/kg, time 10 day. The class given is organism-based. The method in brief: as §3
For data set [15], the system named is Mus musculus. Put plainly: Protection against LPS-induced C57BL/6 mouse model of acute lung injury assessed as reduction in IL-6 level in BALF at 20 mg/kg, po administered 3 times for every 12 hrs followed by LPS stimulation at 5 mg/kg and measured after 6 hrs by ELISA. To be noted: time 30.0 hrs. The class given is functional, organism-based. The method in brief:
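C57BL/6 mice, 6 per group. Gavaged at 20 mg/kg three times at 12 h intervals; controls received saline, and dexamethasone 20 mg/kg served as reference. After the last dose, LPS 5 mg/kg given intratracheally. At 6 h, blood collected for serum IL-6 by ELISA. Left lung lavaged with 3 × 200 μL saline, and BALF assayed for IL-6, total protein and neutrophil count. Mean ± SEM, n = 6.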
In general terms: An ELISA detects its analyte on a solid surface through an enzyme-linked reagent.

In data set [16] the test system is J774.A1. Description: Inhibition of LPS-induced NF-kappaB activation in mouse J774.A1 cells assessed as reduction in p65 phosphorylation at 5 to 20 uM pretreated for 2 hrs followed by LPS stimulation and measured after 30 mins by Western blot analysis. The note with it: dose 5-20 µM, time 2.5 hrs. It counts as cell-based. The method in brief: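 J774A.1 macrophages pretreated with 20, 10 or 5 μM for 2 h, then LPS 0.5 μg/mL for 30 min. RIPA lysates quantified by Bradford. 40 μg run on 12.5 % SDS-PAGE and transferred to PVDF. Blocked 1.5 h in BSA, primary antibody overnight at 4 °C, secondary 2 h at room temperature, detected by ECL.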

For data set [17], the system named is TGF-beta-activated kinase 1 (MAP3K7). Put plainly: Inhibition of TAK1 (unknown origin) at 10 uM relative to control. The note with it: Homo sapiens.
The subject of data set [18] is Mus musculus. Put plainly: Antiinflammatory activity in DSS-induced male C57BL/6 mouse model of inflammatory bowel disease assessed as normal appearance of crypt cells at 20 mg/kg, IG administered with compound and DSS for 7 days followed by DSS replacement with distilled water for 3 days by H and E staining based analysis. It counts as functional, organism-based. The note with it: time 10.0 day.

The test system of data set [19] is Mus musculus. Put plainly: Protection against LPS-induced C57BL/6 mouse model of acute lung injury assessed as reduction in immune markers in lungs at 20 mg/kg, po administered 3 times for every 12 hrs followed by LPS stimulation at 5 mg/kg and measured after 6 hrs by H and E staining based analysis. It counts as functional, organism-based. The note with it: time 30.0 hrs. An outline of the steps: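 LPS-induced ALI in C57BL/6 mice: 20 mg/kg orally three times at 12 h intervals, then intratracheal LPS 5 mg/kg, killed at 6 h. Lungs paraffin-embedded, cut into 5 μm sections and H&E stained. Viewed at ×20.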

The target of data set [20] is Mitogen-activated protein kinase 9 (Homo sapiens) (UniProt P45984). Put plainly: Inhibition of JNK2 (unknown origin) at 10 uM relative to control.

Calls of active or inactive are those of the source.

Mitogen-activated protein kinase 9 (Homo sapiens), sequence (P45984 whole entry, looked up): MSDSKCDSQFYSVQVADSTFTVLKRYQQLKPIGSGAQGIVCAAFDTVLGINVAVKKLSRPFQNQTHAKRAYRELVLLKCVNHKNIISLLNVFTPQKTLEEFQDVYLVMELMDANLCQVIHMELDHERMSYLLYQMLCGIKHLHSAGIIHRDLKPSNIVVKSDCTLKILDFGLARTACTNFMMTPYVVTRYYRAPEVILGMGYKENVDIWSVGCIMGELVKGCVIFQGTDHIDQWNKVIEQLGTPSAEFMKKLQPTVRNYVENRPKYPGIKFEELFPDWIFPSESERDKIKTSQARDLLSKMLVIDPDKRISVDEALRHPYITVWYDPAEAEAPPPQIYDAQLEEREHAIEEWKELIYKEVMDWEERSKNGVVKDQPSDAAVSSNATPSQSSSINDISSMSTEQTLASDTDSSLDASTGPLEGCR

In general, half-life refers to the time needed for the level to fall by half in the phase considered. Read a low half-life as rapid decline. The AUC(0-inf) is the area under the concentration-time curve extrapolated to infinity. Low readings indicate low exposure, high ones high exposure. A word on the Cmax: it is the maximum level reached in the sampled fluid or tissue. By inhibition is commonly meant the share of the control response that was lost under treatment. For `CC(=O)N1CCN(CCOc2cc(=O)oc3ccccc23)CC1`, the Activity entry with THP-1 is “Dose-Dependent Effect”; in the data set with J774.A1 [3], “Dose-Dependent Effect”; in data set [5], “Non-Toxic”; in data set [6], “Non-Toxic”; in [8], “Non-Toxic”; in data set [10] it was “Toxic”. Further, the Activity result in data set [12] and in [14] was “Non-Toxic” each time. For the same compound, the result in the data set with Mus musculus [1], in the data set on Mus musculus [2], in the data set on Mus musculus [15], with Mus musculus [18] and with Mus musculus [19] was Active. Moreover, the half-life in [4] is 2.36 h; in data set [11], 0.31 h. Besides, the “fold change (FC)” value with J774.A1 [7] was 3. In [9], this compound returned a total exposure AUC(0-inf) of 1020 ng·h/mL. The compound also returned a Cmax in data set [13] of 1010 ng/mL. The inhibition entry in the data set with J774.A1 [16] is “inactive”. Also, the inhibition in data set [17] turned out to be 1.05%; in [20], 5.93%.
